Test results taken from ChEMBL document CHEMBL3785029, “Synthesis and Characterization of Fatty Acid Conjugates of Niacin and Salicylic Acid” (J Med Chem, 2016).
Calls of active or inactive are those of the source. The rule behind the calls is not given here.

Assays:
[1] = tested on: Plasma; experiment: Drug metabolism in Sprague-Dawley rat plasma assessed as niacin formation at 300 mg/kg, qd administered through oral gavage for 7 days measured 2 hrs post last dose by LC/MS/MS analysis; type: ADME, organism-based; settings: in vivo, BLD = below limit of detection
[2] = tested on: Liver; experiment: Drug metabolism in Sprague-Dawley rat liver assessed as nicotinuric acid formation at 300 mg/kg, qd administered through oral gavage for 7 days measured 2 hrs post last dose by LC/MS/MS analysis; type: ADME, organism-based; settings: in vivo
[3] = tested on: Intestine; experiment: Drug metabolism in Sprague-Dawley rat intestine assessed as niacin linker metabolite N-(2-aminoethyl)nicotinamide formation at 300 mg/kg, qd administered through oral gavage for 7 days measured 2 hrs post last dose by LC/MS/MS analysis; type: ADME, organism-based; settings: in vivo
[4] = Cmax in jugular vein cannulated Sprague-Dawley rat at 30 mg/kg, po measured up to 140 mins; type: ADME, organism-based; parameters: dose 30 mg/kg, route oral; settings: jugular vein blood
In short: (§1)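 Sprague Dawley rats surgically fitted with indwelling jugular vein and portal vein cannulas; oral dosing, then serial blood draws from both portal and jugular veins at 10, 20, 40 min and 1, 2, 4, 6 hr post dose; plasma analysed for parent and metabolites by LC/MS/MS.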

[5] = tested on: Rattus norvegicus; experiment: Cmax in portal vein cannulated Sprague-Dawley rat assessed nicotinuric acid at 30 mg/kg, po measured up to 140 mins; type: ADME, organism-based; parameters: dose 30 mg/kg, route oral; settings: in vivo; in short: as §1
[6] = target: T1, Sterol regulatory element-binding protein 2 (Homo sapiens) (UniProt Q12772); experiment: Inhibition of SREBP2 maturation in human HepG2 cells at 25 uM after overnight incubation by immunoblot analysis in the presence of atorvastatin; type: cell-based
T1 sequence (whole entry): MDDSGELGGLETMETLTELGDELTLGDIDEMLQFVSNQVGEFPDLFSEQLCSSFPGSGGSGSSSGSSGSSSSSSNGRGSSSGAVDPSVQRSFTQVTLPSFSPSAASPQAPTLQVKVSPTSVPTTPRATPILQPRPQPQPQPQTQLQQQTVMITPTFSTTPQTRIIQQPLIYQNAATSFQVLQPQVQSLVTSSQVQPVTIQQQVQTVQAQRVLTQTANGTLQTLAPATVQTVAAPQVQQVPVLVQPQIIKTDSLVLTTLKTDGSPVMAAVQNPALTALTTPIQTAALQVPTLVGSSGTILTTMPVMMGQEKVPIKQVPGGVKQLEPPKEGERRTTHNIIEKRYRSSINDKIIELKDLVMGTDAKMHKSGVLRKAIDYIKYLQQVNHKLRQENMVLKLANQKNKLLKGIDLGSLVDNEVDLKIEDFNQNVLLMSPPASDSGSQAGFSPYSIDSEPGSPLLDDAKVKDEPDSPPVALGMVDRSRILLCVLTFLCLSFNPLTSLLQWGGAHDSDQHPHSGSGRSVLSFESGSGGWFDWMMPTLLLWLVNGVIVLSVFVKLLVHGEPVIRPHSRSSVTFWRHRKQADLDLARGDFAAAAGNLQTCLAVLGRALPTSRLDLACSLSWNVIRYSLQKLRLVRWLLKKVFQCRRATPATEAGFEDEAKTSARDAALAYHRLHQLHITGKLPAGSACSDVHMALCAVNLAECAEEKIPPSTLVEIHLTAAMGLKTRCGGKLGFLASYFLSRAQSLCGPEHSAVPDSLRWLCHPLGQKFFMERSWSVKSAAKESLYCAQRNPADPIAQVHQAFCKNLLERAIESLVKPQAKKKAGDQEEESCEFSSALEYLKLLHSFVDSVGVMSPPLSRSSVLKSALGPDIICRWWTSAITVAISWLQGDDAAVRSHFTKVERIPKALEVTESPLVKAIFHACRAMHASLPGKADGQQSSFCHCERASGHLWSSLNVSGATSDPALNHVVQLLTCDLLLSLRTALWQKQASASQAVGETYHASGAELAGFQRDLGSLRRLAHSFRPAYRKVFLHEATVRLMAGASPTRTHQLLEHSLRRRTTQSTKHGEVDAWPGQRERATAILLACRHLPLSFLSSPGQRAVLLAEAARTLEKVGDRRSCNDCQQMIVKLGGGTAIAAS
In short: (§2)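 Human HepG2 cells incubated with compound (25 and 50 µM), alone or together with 10 µM atorvastatin; mature SREBP-2 protein level assessed.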

[7] = target: T1, Sterol regulatory element-binding protein 2 (Homo sapiens); experiment: Inhibition of SREBP2 in human HepG2 cells assessed as downregulation of PCSK9 mRNA expression by RT-PCR analysis; type: cell-based
[8] = tested on: Plasma; experiment: Metabolic stability in beagle dog plasma at 5 uM up to 2 hrs by LC-MS-MS analysis; type: ADME, cell-free, Canis lupus familiaris
In short: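 Plasma from each species diluted to 50% with 0.05 M PBS pH 7.4 and prewarmed to 37 °C; compound added at 5 µM final (from DMSO stock diluted in MeOH); triplicate incubations at 37 °C, sampled at 0, 30, 60, 120 min, quenched with acetonitrile containing internal standard, centrifuged, analysed by LC/MS/MS.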

[9] = target: T1, Sterol regulatory element-binding protein 2 (Homo sapiens); experiment: Inhibition of SREBP2 maturation in human HepG2 cells at 25 to 50 uM after overnight incubation by immunoblot analysis; type: cell-based; in short: as §2
[10] = tested on: Muscle tissue; experiment: Drug metabolism in Sprague-Dawley rat muscle assessed as salicyluric acid formation at 300 mg/kg, po administered for 14 days followed by 7 day washout cycle measured on day 21; type: ADME, organism-based; settings: in vivo
[11] = AUClast in Sprague-Dawley rat at 300 mg/kg, po measured up to 24 hrs post dose; type: ADME, organism-based; parameters: dose 300 mg/kg, time < 24 hr, route oral; settings: in vivo
In short: (§3)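 Single oral dose of 300 mg/kg to Sprague Dawley rats. Plasma collected at 0, 0.5, 1, 2, 4, 8 and 24 hr. Analytes were the parent, the salicylate-linker and linker-DHA metabolites, salicylic acid and salicyluric acid; Cmax and AUClast derived.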

[12] = tested on: Rattus norvegicus; experiment: Cmax in Sprague-Dawley rat assessed as salicyluric acid at 300 mg/kg, po measured up to 24 hrs post dose; type: ADME, organism-based; parameters: dose 300 mg/kg, route oral; settings: in vivo; in short: as §3
[13] = Drug uptake in Sprague-Dawley rat epididymal fat at 300 mg/kg, po administered for 7 days measured 4 hrs post dose on day 7; type: ADME, organism-based, Epididymal fat pad; settings: read-out: Drug uptake
In short: (§4)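 Male Sprague Dawley rats, groups of 4, dosed orally at 300 mg/kg once daily for 14 days. Animals killed on days 1, 3, 7 and 14, with plasma, brain, epididymal fat, liver and muscle taken 4 hr after dosing. Parent, salicylic acid and salicyluric acid were measured.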

[14] = tested on: Brain; experiment: Drug metabolism in Sprague-Dawley rat brain assessed as salicylic acid formation at 300 mg/kg, po administered for 7 days measured 4 hrs post dose on day 7; type: ADME, organism-based; settings: in vivo; in short: as §4
[15] = Drug metabolism in Sprague-Dawley rat epididymal fat assessed as salicyluric acid formation at 300 mg/kg, po administered for 7 days measured 4 hrs post dose on day 7; type: ADME, organism-based, Epididymal fat pad; settings: in vivo; in short: as §4
[16] = tested on: Brain; experiment: Drug metabolism in Sprague-Dawley rat brain assessed as salicyluric acid formation at 300 mg/kg, po administered for 7 days measured 4 hrs post dose on day 7; type: ADME, organism-based; settings: in vivo; in short: as §4
[17] = tested on: Plasma; experiment: Drug metabolism in Sprague-Dawley rat plasma assessed as salicylic acid formation at 300 mg/kg, po measured up to 24 hrs post dose; type: ADME, organism-based; settings: in vivo; in short: as §3
[18] = Drug uptake in Sprague-Dawley rat epididymal fat at 300 mg/kg, po administered for 14 days followed by 7 day washout cycle measured on day 21; type: ADME, organism-based, Epididymal fat pad; settings: in vivo
[19] = tested on: Liver; experiment: Drug uptake in Sprague-Dawley rat liver at 300 mg/kg, po administered for 14 days followed by 7 day washout cycle measured on day 21; type: ADME, organism-based; settings: in vivo
[20] = Drug metabolism in Sprague-Dawley rat epididymal fat assessed as salicylic acid formation at 300 mg/kg, po administered for 14 days followed by 7 day washout cycle measured on day 21; type: ADME, organism-based, Epididymal fat pad; settings: in vivo

With CC/C=C\C/C=C\C/C=C\C/C=C\C/C=C\CCCC(=O)NCCNC(=O)c1cccnc1 the Drug metabolism [1] was “BLD”, the Drug metabolism [2] was 1356 ng/g and the Drug metabolism [3] was 23899 ng/g. For the same molecule, the Cmax [4] was 35 ng/mL, the Cmax [5] was 125 ng/mL and the inhibition [6] was “Active”. For the same molecule, the inhibition [7] was “Dose-dependent effect”, the Stability [8] was “Stable” and the inhibition [9] was “Dose-dependent effect”.
In the case of CC/C=C\C/C=C\C/C=C\C/C=C\C/C=C\C/C=C\CCC(=O)NCCNC(=O)c1ccccc1O [EDASALONEXENT], the Drug metabolism [10] is reported as “metabolite_notdetected”, the AUC(0-t) at 24 h [11] is reported as 1940 ng·h/mL and the Cmax [12] is reported as 563 ng/mL. The concentration at 4 h [13] was 772 ng/g, the Drug metabolism [14] was 53.32 ng/g and the Drug metabolism [15] was 203.71 ng/g. For the same molecule, the Drug metabolism [16] was 114.43 ng/g, the Drug metabolism [17] was “metabolite_detected” and the Drug uptake [18] was “Not Active”. For the same molecule, the Drug uptake [19] was “Not Active” and the Drug metabolism [20] was “metabolite_notdetected”.
